Results on 17 compounds are retold here after ChEMBL document CHEMBL1148384, “Design and synthesis of peptidomimetic protein farnesyltransferase inhibitors as anti-Trypanosoma brucei agents” (J Med Chem, 2004).

In assay [1] the test system is Trypanosoma brucei rhodesiense. Kind of assay: Effective dose required to inhibit the growth of Trypanosoma brucei rhodesiense. In kind it is functional. The conditions noted are these: read-out: ED50 (the source's name). An outline of the steps: (§1)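 Bloodstream-form trypomastigotes of strain STIB 900 were grown in HMI-18 with nonessential amino acids, glucose and 15% heat-inactivated FCS at 37 °C, 5% CO2. Compounds were given as serial dilutions, in triplicate, from 1 × 10^4 cells/well. Cultures ran 72 h before Alamar Blue read-out, and ED50 was fitted.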

In assay [2] the test system is Trypanosoma brucei brucei. Kind of assay: Effective dose required to inhibit the growth of Trypanosoma brucei. Type of assay: functional. Particulars: read-out: ED50 (the source's name). The procedure, abridged: (§2)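 Bloodstream-form strain 427 was grown in HMI-9 with 10% FBS at 37 °C, 5% CO2. Cells were seeded at 1 × 10^4 trypomastigotes/well in triplicate, with serial dilutions from 20 mM DMSO stocks. Growth was read with Alamar Blue at 48 h, pentamidine served as positive control, and ED50 was fitted from the curves.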

For assay [3], the system named is protein farnesyltransferase (Trypanosoma brucei). Kind of assay: Inhibition of Trypanosoma brucei protein farnesyltransferase at 50 nM (29-41%).
Assay [4] concerns NIH3T3. Kind of assay: Effective dose against murine 3T3 fibroblasts cells. In kind it is functional. The conditions noted are these: Mus musculus, read-out: ED50 (the source's name). An outline of the steps: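 Murine 3T3 fibroblasts were grown in RPMI 1640 with 10% FBS and held 72 h with compound at 37 °C, 5% CO2.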
In assay [5] the target is protein farnesyltransferase (Trypanosoma brucei). Briefly: Inhibition of Trypanosoma brucei protein farnesyltransferase.
Assay [6] has as its system Protein farnesyltransferase (Trypanosoma brucei). Kind of assay: Inhibition of Trypanosoma brucei protein farnesyltransferase at 50 nM (82-87%).
Assay [7] has as its system Trypanosoma brucei rhodesiense. Briefly: Dose required to inhibit growth of Trypanosoma brucei rhodesiense; 14->60 uM. In kind it is functional. Particulars: read-out: ED50 (the source's name). An outline of the steps: as §1
The test system of assay [8] is protein farnesyltransferase (Trypanosoma brucei). Kind of assay: Inhibition of Trypanosoma brucei protein farnesyltransferase at 50 nM (0-17%).
Assay [9] relates to Trypanosoma brucei rhodesiense. Briefly: Dose required to inhibit growth of Trypanosoma brucei rhodesiense; 0.38-0.92 uM. Type of assay: functional. Particulars: read-out: ED50. The procedure, abridged: as §1
The subject of assay [10] is Trypanosoma brucei brucei. Kind of assay: Dose required to inhibit growth of Trypanosoma brucei; 1-5 uM. In kind it is functional. Particulars: read-out: ED50. The procedure, abridged:
as §2

Assay [11] relates to protein farnesyltransferase (Trypanosoma brucei). Briefly: Inhibition of against Trypanosoma brucei protein farnesyltransferase at 50 nM concentration.
Assay [12] shares this test system. Briefly: Inhibition of Trypanosoma brucei protein farnesyltransferase at 50 nM concentration (65-74%).
The target in assay [13] is protein farnesyltransferase (Trypanosoma brucei). Briefly: Inhibition of Trypanosoma brucei protein farnesyltransferase at 50 nM.
For assay [14], the target named is Protein farnesyltransferase (Homo sapiens, UniProt P49354+P49356). Kind of assay: Inhibition of mammalian protein farnesyltransferase. In kind it is protein-complex assay.
Assay [15] deals with NIH3T3. Kind of assay: Dose required to block Ras farnesylation in mouse 3T3 fibroblasts. Particulars: read-out: ED50 (the source's name). Type of assay: functional.

In the case of `CSCC[C@H](NC(=O)c1ccc(NCc2cncn2Cc2ccccc2C)cc1-c1ccccc1)C(=O)O`, the figures for the EC50 (in [1]; in [2]; in the assay on NIH3T3 [4]) were over 60 µM, over 10 µM and over 10 µM, respectively. Also, the inhibition in [3] was at most 41%.
As to `COC(=O)[C@H](CCSC)NC(=O)c1ccc(NC[C@@H](N)CS)cc1-c1ccccc1`, the EC50 in assay [2] was 0.7 µM; in the assay with NIH3T3 [4], over 25 µM. The IC50 in [5] was 0.04 µM.
`CSCC[C@H](NC(=O)c1ccc(NCc2cncn2Cc2ccc(Cl)cc2)cc1-c1ccccc1)C(=O)O` registered an inhibition in assay [6] of at most 87%. Also, the EC50 is over 60 µM in assay [7], over 10 µM in assay [2] and over 10 µM in the assay with NIH3T3 [4].
Consider `COC(=O)[C@H](CCSC)NC(=O)c1ccc(NCc2cncn2Cc2cccc(C)c2)cc1-c1ccccc1`, for which the inhibition in assay [8] is at most 17%. Further, the EC50 in assay [9] was at most 0.92 µM; in assay [10] it was at most 5 µM; with NIH3T3 [4], over 10 µM.
The compound `CSCC[C@H](NC(=O)c1ccc(NCc2cncn2Cc2ccc(C)cc2)cc1-c1ccccc1)C(=O)O` came in with an inhibition in assay [6] of at most 87%. Further, the EC50 in [7] is over 60 µM; in assay [2], over 10 µM; in the assay on NIH3T3 [4] it was over 10 µM.
`CSCC[C@H](NC(=O)c1ccc(NC(=O)Cc2cncn2C)cc1-c1ccccc1C)C(=O)O`: the EC50 was over 60 µM in assay [1], over 25 µM in [2] and over 25 µM in the assay with NIH3T3 [4]. The IC50 in [5] was 0.0066 µM. This compound came in with an inhibition in assay [11] of 83.2%.
In turn, `COC(=O)[C@H](CCSC)NC(=O)c1ccc(NCc2cncn2Cc2cccc(C#N)c2)cc1-c1ccccc1` registered an inhibition in assay [8] of at most 17%. Moreover, the values for the EC50 (in assay [9]; in assay [10]; in the assay on NIH3T3 [4]) were at most 0.92 µM, at most 5 µM and over 10 µM, respectively.
For the compound `CSCC[C@H](NC(=O)c1ccc(NCc2cncn2Cc2ccccc2C#N)cc1-c1ccccc1)C(=O)O`, the EC50 in assay [1] was over 60 µM; in assay [2], over 10 µM; with NIH3T3 [4] it was over 10 µM. The same compound had an inhibition in [3] of at most 41%.
For `CSCC[C@H](NC(=O)c1ccc(NCc2cncn2Cc2cccc(Cl)c2)cc1-c1ccccc1)C(=O)O`, the EC50 is over 60 µM in [1], over 10 µM in assay [2] and over 10 µM with NIH3T3 [4]. In [12], this compound gave an inhibition of at most 74%.
For `COC(=O)[C@H](CCSC)NC(=O)c1ccc(NCc2cncn2Cc2cccc(Cl)c2)cc1-c1ccccc1`, the inhibition in assay [8] is at most 17%. In addition, the EC50 in assay [9] was at most 0.92 µM; in assay [10], at most 5 µM; in the assay on NIH3T3 [4], over 10 µM.
As for `CSCC[C@H](NC(=O)c1ccc(NCc2cncn2Cc2cccc(C)c2)cc1-c1ccccc1)C(=O)O`, the values for the EC50 (in assay [1]; in [2]; with NIH3T3 [4]) were over 60 µM, over 10 µM and over 10 µM, respectively. In addition, the inhibition in assay [12] is at most 74%.
On to `CSCC[C@H](NC(=O)c1ccc(NCc2cncn2Cc2ccc(-c3ccccc3)cc2)cc1-c1ccccc1)C(=O)O`, for which the EC50 was over 60 µM in [7] and over 10 µM in [2]. Further, the inhibition in assay [11] turned out to be 85.6%. In assay [13], this compound showed a half-maximal inhibitory concentration (IC50) of 0.008 µM.
As to `CSCC[C@H](NC(=O)c1ccc(NCc2cncn2Cc2ccccc2Cl)cc1-c1ccccc1)C(=O)O`, the figures for the EC50 (in assay [1]; in assay [2]; in the assay on NIH3T3 [4]) were over 60 µM, over 10 µM and over 10 µM, respectively. For the same compound, in assay [3], the inhibition is at most 41%.
On to `CSCC[C@H](NC(=O)c1ccc(CNCc2c[nH]cn2)cc1-c1ccccc1C)C(=O)O`, for which the EC50 in assay [1] is 0.2 µM; in [2], 1 µM; in the assay with NIH3T3 [15], 0.02 µM; in the assay on NIH3T3 [4], over 25 µM. The IC50 in [14] turned out to be 0.00086 µM; in assay [5], 0.0018 µM. In [11], this compound showed an inhibition of 96.1%.
The compound `CSCC[C@H](NC(=O)c1ccc(NCc2cncn2Cc2ccc([N+](=O)[O-])cc2)cc1-c1ccccc1)C(=O)O` returned an inhibition in assay [6] of 87%. For the same compound, the EC50 in assay [7] was over 60 µM; in assay [2] it was over 10 µM; in the assay with NIH3T3 [4], over 10 µM.
Regarding `CSCC[C@H](NC(=O)c1ccc(NCc2cncn2Cc2cccc(C#N)c2)cc1-c1ccccc1)C(=O)O`, the values for the EC50 (in [1]; in assay [2]; with NIH3T3 [4]) were over 60 µM, over 10 µM and over 10 µM, respectively. In assay [12], the inhibition was at most 74%.
For `COC(=O)[C@H](CCSC)NC(=O)c1ccc(NCc2cncn2Cc2cccc([N+](=O)[O-])c2)cc1-c1ccccc1`, the inhibition in assay [8] was at most 17%. The EC50 is at most 0.92 µM in assay [9], at most 5 µM in assay [10] and over 10 µM in the assay on NIH3T3 [4].
